# Bcl-W Bim block = disrupts Bim peptide binding to human Bcl-W | Q92843 | bead-based flow cytometry | inhibition, % at 10 µM | 190,000 tested, 0.02% active;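 also: higher means less fluorescent Bim peptide bound to Bcl-W beads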
# Bcl-XL Bim block = disrupts Bim peptide binding to human Bcl-XL | 190,000 tested, 0.04% active | Q07817 | AID 1007 | inhibition, % at 10 µM | bead flow cytometry, fluorescence
# Bfl-1 Bim block = inhibitors of Bim-Bfl-1 interaction, human; Bead-based flow cytometry, Bim-Bfl-1 binding inhibition; inhibition, % at 10 µM; 190,000 tested, 0.12% active
# Bcl-B Bim block = inhibitors of Bim-Bcl-B interaction, human; Q9HD36; 190,000 tested, 0.073% active; AID 951; inhibition, % at 10 µM; bead-based flow cytometry, Bim peptide-Bcl-B binding
# Rad51 HR inh = blocks human Rad51 in homologous recombination; Q06609; inhibition, % at 10 µM; hRad51 DNA strand exchange, fluorescence dequenching; 200,000 tested, 0.085% active;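 active = inhibition above 40% at the single screening dose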
# Target sequence (Q06609 whole entry, looked up): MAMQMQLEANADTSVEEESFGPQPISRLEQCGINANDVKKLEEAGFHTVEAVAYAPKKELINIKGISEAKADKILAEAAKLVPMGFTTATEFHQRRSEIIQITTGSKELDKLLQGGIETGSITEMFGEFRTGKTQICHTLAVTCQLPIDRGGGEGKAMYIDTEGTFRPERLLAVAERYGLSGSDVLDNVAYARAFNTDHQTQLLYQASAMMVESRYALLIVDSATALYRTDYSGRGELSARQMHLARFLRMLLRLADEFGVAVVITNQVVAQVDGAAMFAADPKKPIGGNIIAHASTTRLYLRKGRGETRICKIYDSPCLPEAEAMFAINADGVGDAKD
#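 System: hRad51 filaments on single-stranded DNA; reagent: Fluorescein- and BHQ1-tagged 47-mer duplex; compound dosing: one concentration, 10 µM final; timing: filaments 15 min 37 °C, then compound 30 min; measured by: fluorescein emission 520 nm, excitation 485 nm; benchmarks: per-plate controls and blanks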
# Bcl-2 Bim block = human Bim-Bcl-2 interaction inhibition | inhibition, % at 10 µM | Bead-based flow cytometry, Bim peptide-Bcl-2 binding | 190,000 tested, 0.06% active | P10415; in the data active = inhibition above about 40%
# Hits are given with their value; – = inactive; · = not tested or not shown. In the library only some 0.23% were active in any assay of this set; here they are far more common. Rule as the data show it, unless noted: active = inhibition above about 40%.
SMILES,Bcl-W Bim block,Bcl-XL Bim block,Bfl-1 Bim block,Bcl-B Bim block,Rad51 HR inh,Bcl-2 Bim block
O=C1c2ccccc2C(=O)N1c1cccc2cccnc12,–,–,40,–,–,–
O=c1[nH]c(=O)c2nnc(N/N=C\c3ccc(O)cc3)nc2[nH]1,–,44,–,–,–,–
CCOc1ccc(CNc2ccc(N3CCCC3)cc2)cc1,–,–,42,–,–,–
Cc1ccc(CNC(=O)CSCc2ccc(F)cc2)cc1,–,–,–,–,46,–
Cc1csc(NC(=O)CN2C(=O)c3ccccc3C2=O)c1C(N)=O,·,·,·,·,–,·
COc1ccc(OC)c(NC(=O)CCCN2C(=S)NC(C)(C)CC2C)c1 (stereo not given),42,49,50,54,–,43
O=C(NCc1ccccc1Cl)C(=O)NCC(c1ccco1)N1CCOCC1 (stereo not given),–,–,–,–,–,–
COc1ccc(Cl)cc1-n1c(C)cc(C(=O)O)c1C,–,–,–,–,–,–
CC(C)N=c1scc(-c2ccco2)n1/N=C/c1ccc(O)c(O)c1,–,–,–,–,–,–
CCOC(=O)CSC1=NC(=O)/C(=C\c2ccc(Cl)cc2)S1,–,–,46,–,–,–
CCCn1nnnc1SCC(=O)N1CCN(C(=O)c2ccco2)CC1,–,–,–,–,–,–
O=C(NC1CCCC1)C1CCC(=O)N1C1CCCCC1 (stereo not given),–,–,–,–,45,–
O=C(NCc1cccs1)c1nc(-c2cccs2)no1,–,–,–,–,41,–
O=C(O)CC/C(=C\c1cc([N+](=O)[O-])ccc1Cl)c1nc2ccccc2s1,–,40,–,–,–,–
CNC(=O)C12CCC(C)(c3nc4cc(C)c(C)cc4nc31)C2(C)C (stereo not given),–,–,–,–,–,–
COCCN=c1scc(-c2ccco2)n1/N=C/c1ccc(O)c(O)c1O,–,–,41,–,–,–
O=C1C2C3C=CC(C3)C2C(=O)N1c1cccc2cccnc12 (stereo not given),–,–,–,–,–,–
O=C(O)CC/C(=C\c1ccccc1[N+](=O)[O-])c1nc2ccccc2s1,–,–,–,–,–,–
CC1=CC(=O)c2c(O)ccc(O)c2C1=O,45,–,66,–,–,–
O=C(Cn1cncc1-c1ccc([N+](=O)[O-])cc1)Nc1ccccc1F,–,–,42,–,–,–
NC(=O)c1ccccc1NC(=O)/C=C/c1ccccc1,–,–,–,–,–,–
NC(=O)c1ccccc1OCC(=O)Nc1ccc(Cl)c(Cl)c1,·,·,·,·,–,·
O=C(COc1ccccc1)Nc1ccc2c(c1)Cc1cc(NC(=O)COc3ccccc3)ccc1-2,110,103,91,107,–,104
COc1cccc2cc(C(=O)C3=C(O)C(=O)N(CCN(C)C)C3c3ccc(Cl)cc3)oc12 (stereo not given),·,·,·,·,–,·
Cc1ccc(CNC(=O)CSCc2ccccc2)cc1,–,–,–,–,–,–
SMILES,Bcl-W Bim block,Bcl-XL Bim block,Bfl-1 Bim block,Bcl-B Bim block,Rad51 HR inh,Bcl-2 Bim block
COC(=O)c1sc(NC(=O)c2c(OC)cccc2OC)c(C#N)c1C,–,–,–,–,–,–
CC(C)(C)c1ccc(S(=O)(=O)Nc2cccc(C3OCCCO3)c2)cc1,–,–,–,–,–,–
COc1ccc(N2C(=O)/C(=C/c3cccs3)NC2=S)cc1,–,–,45,–,–,–
O=C(NC1CCCCC1)c1cc([N+](=O)[O-])ccc1N1CCCCC1,–,–,–,–,118,–
CC(C)n1nnnc1SCC(=O)N1CCN(C(=O)c2ccco2)CC1,–,50,–,93,–,–
CN1CCN(C(=O)c2ccc(S(=O)(=O)c3ccc(Br)cc3)cc2)CC1,–,–,–,–,55,–
CC(CCc1ccccc1)NCC#N (stereo not given),·,·,·,·,–,·
CCCC(C)NC(=O)CSc1nc2ccc(C)cc2[nH]1 (stereo not given),–,–,–,–,–,–
O=C1CCc2cc(S(=O)(=O)NC(C(=O)N3CCN(c4ccccn4)CC3)c3ccccc3)ccc2N1 (stereo not given),–,–,–,–,41,–
Cc1c(NC(=O)c2ccc(-c3cccc([N+](=O)[O-])c3)o2)c(=O)n(-c2ccccc2)n1C,–,–,–,–,–,–
O=C(c1cc2ccccc2oc1=O)N(c1ccccc1)C1C=CS(=O)(=O)C1 (stereo not given),–,–,41,–,–,–

# Source: PubChem BioAssay
